Source: article PMC4427609 (Drug Design, Development and Therapy, 2015)
Read-outs that look alike come from different tables or passages of the source. Each block holds one molecule with its values, some of them ahead of it.

Key:
Format in all cases: in vivo, rat
Sprague-Dawley rats [1] = conditions: third day post STZ, mean ± SEM, n=10; for ALP (alkaline phosphatase) / ALT (alanine aminotransferase) / AST (aspartate aminotransferase) / Albumin / Creatinine / GGT (gamma-glutamyl transferase) / Urea: serum
Procedure, shortened: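 Male SD rats got blank injections (no STZ), one STZ dose, or two STZ doses over 2 days. STZ was freshly dissolved in 0.1 M citrate buffer pH 4.5 and given at 80 mg/kg ip. On day 3 rats were fasted for 18 h with water ad libitum. They were then staged by glucose: Stage 0 <200, Stage 1 200–450, Stage 2 451–750 mg/dL.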

Sprague-Dawley rats [2] = assay: Histopathology of liver, kidney and pancreas of STZ-induced diabetic rats; conditions: hematoxylin and eosin, light microscope
Procedure, shortened: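 Diabetes was induced in male SD rats with freshly dissolved STZ (0.1 M citrate, pH 4.5), 80 mg/kg ip, two doses over 2 days; diabetic meant fasting glucose >200 mg/dL. Liver, kidney and pancreas from diabetic and nondiabetic rats were taken immediately after sacrifice and fixed in 10% phosphate-buffered formalin. Tissue was paraffin-embedded, cut at 5 μm, H&E-stained and examined by light microscopy.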

[3] = Serum insulin pharmacokinetics in STZ diabetic and nondiabetic rats; conditions: insulin 4 IU/kg subcutaneously; result in words
[4] = tested on: STZ diabetic and nondiabetic rats; assay: Effect of insulin dose on STZ diabetic and nondiabetic rats; conditions: insulin 6 IU/kg subcutaneously, 2 hours, mean ± SEM, n=10
[5] = Stage 1 diabetic rats (200–450 mg/dL)
[6] = Stage 2 diabetic rats (451–750 mg/dL)

ALP (alkaline phosphatase) (Sprague-Dawley rats [1]; [5]): 247±47.5 IU/L
Albumin (Sprague-Dawley rats [1]; [5]): 4.5 ± 0.3 g/dL
Creatinine (Sprague-Dawley rats [1]; [5]): 1.1 ± 0.3 mg/dL
GGT (gamma-glutamyl transferase) (Sprague-Dawley rats [1]; [5]): 3.4±0.8 IU/L
Urea (Sprague-Dawley rats [1]; [5]): 70.7 ± 10.2 mg/dL
ALP (alkaline phosphatase) (Sprague-Dawley rats [1]; [6]): 322.7±25.5 IU/L
Albumin (Sprague-Dawley rats [1]; [6]): 4.9 ± 0.2 g/dL
Creatinine (Sprague-Dawley rats [1]; [6]): 1.6 ± 0.2 mg/dL
GGT (gamma-glutamyl transferase) (Sprague-Dawley rats [1]; [6]): 9.5±4.1 IU/L
Urea (Sprague-Dawley rats [1]; [6]): 148.8 ± 9.3 mg/dL
Molecule: CN(N=O)C(=O)N[C@H]1C(O)O[C@H](CO)[C@@H](O)[C@@H]1O (mixture of isomers) [STZ, streptozotocin]
Glucose (heart) (Sprague-Dawley rats [1]; [5]): 439 ± 20.9 mg/dL
Glucose (heart) (Sprague-Dawley rats [1]; [6]): 668 ± 34.5 mg/dL
ALT (alanine aminotransferase) (Sprague-Dawley rats [1]; [5]): 88±18.8 IU/L
AST (aspartate aminotransferase) (Sprague-Dawley rats [1]; [5]): 131.4±23.1 IU/L
ALT (alanine aminotransferase) (Sprague-Dawley rats [1]; [6]): 80.1±8.1 IU/L
AST (aspartate aminotransferase) (Sprague-Dawley rats [1]; [6]): 151.8±22.9 IU/L
Histology of kidney sections (Sprague-Dawley rats [2]): tubular atrophy and increased vacuolization of renal tubular epithelial cells
Histology of liver sections (Sprague-Dawley rats [2]): clear diffused hepatic steatosis

Molecule: insulin: Recombinant human (rh) insulin powder from Biocon, dissolved in Tris buffer (pH 7), injected subcutaneously
AUC of diabetic rats compared to nondiabetic rats [3]: doubled
minimum percentage of glucose level ([4]; STZ diabetic rats): 13.4%±1%
minimum percentage of glucose level ([4]; nondiabetic rats): 40.7%±4%
